# From PubChem BioAssay
# Rad51 HR inh = Rad51 (human) homologous recombination inhibition. Q06609. hRad51 DNA strand exchange, fluorescence dequenching. inhibition, % at 10 µM. 200,000 compounds, 0.085% hits;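 active = inhibition above 40% at the single screening dose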;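 note: 0% = DMSO control wells and 100% = blanks with heterologous ssDNA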
#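 System: human Rad51 nucleoprotein filaments preassembled on unlabelled ssDNA. Reagent: labelled 47-mer dsDNA for strand exchange. Schedule: 30-min compound preincubation and 15-min exchange, both room temperature. Measured by: FRET fluorescence dequenching, excitation 485 nm, emission 520 nm. Read-out: Fluorescence-based percent inhibition, control- and blank-normalised. Benchmarks: plate controls and plate blanks.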
# HSV augment = increases HSV replication in cells. HSV replication augmentation in cells, fold increase. maximum fold increase. 220,000 compounds, 0.005% hits. AID 1956; in the data active = maximum fold increase above about 1.5; inconclusive = no clear call, values can overlap the other calls; tested in PC3 cells
# ABCB1 inh = human ABCB1 inhibition, ABCG2 as counter-screen | P08183 | inhibition, % at 6.6 µM | 190,000 compounds, 0.067% hits | CCRF-Adr cells, JC-1 efflux, flow cytometry | AID 1326; in the data active = inhibition above about 40%;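 note: 0% = vehicle and 100% = reference inhibitor; higher value means more JC-1 retained so stronger ABCB1 efflux block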
# p97 ATPase inh = inhibitors of human p97 ATPase. recombinant p97 ATPase, Kinase-Glo ATP luminescence, 3 h. inhibition, % at 8 µM. 220,000 compounds, 0.42% hits. AID 1481; in the data active = inhibition above about 15%;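 note: 0% = DMSO vehicle and 100% = wells lacking enzyme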
# ABCG2 block = inhibitors of human ABCG2 transporter, ABCB1 counter-screen; IgMXP3 cells, JC-1 efflux, flow cytometry; inhibition, % at 6.6 µM; 190,000 compounds, 0.1% hits; AID 1325;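 active = inhibition above 80%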;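 note: 0% = DMSO and 100% = nicardipine control wells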
#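 material = IgMXP3 (ABCG2) plus far-red-tagged CCRF-Adr (ABCB1) cells | amount = 3 million cells/mL, equal mix of both lines | also added = JC-1 transporter substrate | dosing = one concentration, 6.6 µM final | schedule = 10 min at 25 °C | measured by = flow cytometric JC-1 green MFI at 530 nm | read-out basis = percent efflux inhibition, scaled nicardipine 100% to DMSO 0%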
# ABCB6 inh MLPCN = blocks the human ABCB6 transporter | Q9NP58 | K562-ABCB6 porphyrin accumulation, flow cytometry, 1 h; hits give low values | fluorescence ratio to DMSO, % at 10 µM | 360,000 compounds, 0.19% hits | AID 602162;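 active = fluorescence ratio to DMSO below 75%, the collection mean minus 3 SD; inconclusive = too few cells collected in the well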;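 note: signal is porphyrin accumulated inside mitochondria; 100% equals median channel fluorescence of DMSO control wells; lower ratio means ABCB6 inhibition with less porphyrin fluorescence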
# An asterisk follows results filed as active; i = inactive; ? = inconclusive; . = no result shown; + = active, no number. An excerpt weighted towards active compounds, which were near 0.55% of everything screened.
SMILES,Rad51 HR inh,HSV augment,ABCB1 inh,p97 ATPase inh,ABCG2 block,ABCB6 inh MLPCN
CC1=C(C(=O)Nc2cc(C(=O)NCc3ccccc3)ccc2C)SCCO1,.,.,.,.,.,94.0
CCCN1C(=O)/C(=C/c2ccc(N3CCOCC3)cc2)NC1=S,-230.7,1.59*,-0.3,0.7,-0.6,101.0
CCOC(=O)C1=C(O)/C(=C/c2ccc(OCC(=O)O)c(OCC)c2)SC1=Nc1ccccc1,8.5,i,-0.2,1.5,-0.1,84.0
O=C(COC(=O)c1cc(=O)[nH]c2ccccc12)Nc1ccc(Cl)cn1,.,.,.,.,.,101.0
O=C([C@H]1O[C@@H](n2ccc(=O)[nH]c2=O)[C@H](O)[C@@H]1O)N(CCC1=CCCCC1)CC1CC1,.,.,.,.,.,96.0
CCCCNC(=O)CSc1nnc(-c2cccc(S(=O)(=O)N3CCOCC3)c2)o1,.,.,.,.,.,89.0
COc1ccc(S(=O)(=O)Nc2cc(Sc3ncn[nH]3)c(O)c3ccccc23)cc1,.,.,0.4,30.9*,-1.4,.
N/C(=N\OS(=O)(=O)c1ccc(Br)cc1)c1ccncc1,4.3,i,-0.4,0.6,-2.6,63.0*
COc1ccc(CNC(=O)/C=C/[C@H]2O[C@@H](n3ccc(=O)[nH]c3=O)[C@H](O)[C@@H]2O)cc1,.,.,.,.,.,100.0
COc1ccc(N2CCN(C(=O)c3cn(C4CCCC4)c(=O)c4c3c3ccccc3n4C)CC2)cc1,.,.,1.9,4.0,2.2,98.0
COc1cccc(CN(CC2CCCO2)S(=O)(=O)c2ccc(S(=O)(=O)N(C)C)cc2)c1 (centres undefined),0.1,i,0.8,14.7*,2.7,101.0
O=c1oc2cc(O)ccc2cc1-c1nc2c(s1)CCc1ccccc1-2,.,?,138.4*,3.8,+,499.0
COC(=O)c1ccc(-c2ccc(C(c3c(C)[nH][nH]c3=O)c3c(C)[nH][nH]c3=O)o2)cc1,16.4,i,-0.6,10.8,-1.5,107.0
Cc1[nH]n(-c2ccccc2)c(=O)c1C=Nc1ccc2[nH]c(=O)[nH]c2c1,6.0,i,-0.8,1.4,-5.7,100.0
CC(C)(C)c1ccc(C(=O)CCCSC2=C(C#N)C(c3ccco3)C3=C(CCCC3=O)N2)cc1 (centres undefined),-6.7,.,31.0,-4.0,27.6,57.0*
CCC(Sc1nc(C)cc(=O)[nH]1)C(=O)Nc1ccc(Cl)cn1 (centres undefined),-5.8,i,0.4,14.9*,3.5,103.0
O=C(OC1CC2CC1[C@H]1CCCCN1C2=O)N1CCCCC1 (some centres undefined),.,.,.,.,.,95.0
C=CCN1C(=O)/C(=c2\sc3nc(=O)c(Cc4ccc(OC)c(OC)c4)nn3c2=O)c2ccccc21,11.3,i,.,13.8,.,11.0*
CCCCNC(=O)c1cc2c(=O)n(CC)c3ccccc3c2s1,.,.,.,.,.,96.0
Cc1cc(C(=O)N/N=C/c2cc(Br)ccc2OC(=O)c2ccccc2)n[nH]1,.,.,0.1,6.5,0.0,100.0
COc1ccc(C2=NN(C3=NN=C(N)Cc4ncnn43)C(O)(C(F)(F)F)C2)cc1 (centres undefined),56.4*,i,0.0,5.9,1.2,89.0
COCCn1c(C)cc(C(=O)COC(=O)C23CC4CC(CC(O)(C4)C2)C3)c1C,-0.7,i,0.2,-4.7,14.2,2.0*
Cc1ccc(CNC(=O)CSc2nc3c(sc4ccccc43)c(=O)n2CCCN2CCCC2)cc1,42.7*,i,1.7,1.0,5.4,91.0
O=C(NCCc1ccccc1)C(c1cccs1)N(C(=O)c1csnn1)C1CC1 (centres undefined),-8.6,i,0.2,-8.1,0.8,98.0
O=C(NNC(=O)c1csc(-c2cccs2)n1)c1ccc(Cl)cc1,.,.,.,.,.,99.0
SMILES,Rad51 HR inh,HSV augment,ABCB1 inh,p97 ATPase inh,ABCG2 block,ABCB6 inh MLPCN
COc1ccc(NC(=O)/C(Cl)=C(/Cl)S(=O)Cc2ccccc2)cn1 (centres undefined),31.3,i,.,11.5,.,25.0*
CCOc1ccc(Nc2nc(NCCN3CCOCC3)nc(OC)n2)cc1,-1.0,i,0.3,14.6*,1.8,97.0
CCC(=O)N1CCc2cc(Br)cc(S(=O)(=O)N3CCCCC3CC)c21 (centres undefined),.,.,.,.,.,124.0
N#Cc1ccccc1NC(=O)C1SC(=Nc2ccccc2)C(C(=O)Nc2ccc(Cl)cc2)=C1N (centres undefined),-2.9,i,-0.2,9.2,-3.2,94.0
C[C@@H]1CCCCO[C@@H](CN(C)S(=O)(=O)c2cccs2)[C@@H](C)CN([C@H](C)CO)C(=O)c2cc(NS(=O)(=O)c3ccccc3)ccc2O1,.,.,.,.,.,98.0
CC1(C)CC(=O)C=C(/C=C/c2ccccc2)C1,.,.,.,.,.,100.0
C[C@H](CO)N1C[C@H](C)[C@@H](CN(C)Cc2ccccn2)Oc2ncc(Br)cc2C1=O,.,.,.,.,.,101.0
Nc1ccc2c(c1)C(=O)C(=O)c1ccccc1-2,-9.3,i,1.2,30.8*,0.6,113.0
COc1cc(/C=C2\CC/C(=C\c3cc(OC)c(O)c(OC)c3)C2=O)cc(OC)c1O,-42.0,i,-1.2,19.4*,-3.1,136.0
COn1c(C)c(C)c2c3nonc3ccc21,0.1,i,.,18.8*,.,102.0
CC(=O)Nc1ccc(OCc2cn(CC(=O)c3ccc(O)cc3)nn2)cc1,.,.,.,.,.,101.0
CCOC(=O)CCS(=O)(=O)c1nc(-c2ccccc2)cc(C(F)(F)F)n1,8.1,i,0.2,2.7,8.8,72.0*
N#CCC(=O)NNC(=S)Nc1ccccc1C(F)(F)F,40.5*,i,0.2,1.7,3.4,81.0
O=C(Nc1ccccc1)c1cc([N+](=O)[O-])ccc1N1CCCCC1,.,.,.,.,.,99.0
COc1cccc(NC(=O)c2oc3ccccc3c2NC(C)=O)c1,112.3*,i,0.7,-11.7,4.6,103.0
CN(C(=O)c1cccc(NC(=O)Cc2ccc(NC(=O)C3CCCN(C(=O)C4CC4)C3)cc2)c1)C1CCC1 (centres undefined),.,.,.,.,.,89.0
O=C(/C=C/c1ccccc1)NNC(=O)C1CC1,-0.1,i,-0.1,-6.3,1.4,65.0*
Cc1nn(-c2cccc(Cl)c2)c2c1C(c1ccncc1)C(C#N)=C(N)O2 (centres undefined),0.7,i,0.3,7.2,1.0,90.0
CCN1CCc2c(sc(NC(=O)Nc3ccc(Cl)c(Cl)c3)c2C(N)=O)C1,i,.,39.4,5.9,136.1*,944.0
CC1(C(=O)NS(=O)(=O)Cc2ccccc2C(F)(F)F)CCN1C(=O)Cc1ccsc1 (centres undefined),.,.,.,.,.,108.0
Cc1cccc(S(=O)(=O)C(C#N)c2nc3ccccc3nc2N2CCCC2)c1 (centres undefined),-28.7,i,-0.3,20.2*,-1.5,194.0
[O-]/C(=C(\C(=S)NCc1ccccc1)[n+]1ccccc1)c1ccc(Cl)cc1,.,i,-1.0,-3.4,-2.2,107.0
CS(=O)(=O)N1CCCCC1CCN1CCCCC1 (centres undefined),.,.,.,.,.,98.0
Cc1ccc(Oc2ccccc2/C=C2\SC(=O)N(C)C2=O)cc1,-10.8,i,0.8,1.1,4.0,74.0*
C=CCNc1oc(-c2ccc(OC)cc2)nc1C#N,88.7*,i,0.1,0.3,1.3,99.0
